Inconclusive results are not listed. Calls of active or inactive are those of the source.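 The calls were made as follows: active = compounds whose fitted caspase activation AC50 is no more than tenfold above the top tested dose; inconclusive = flat fit with 30 to 70% activity, or a failed fit; inactive = the rest.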
These compounds were tested on MEF Bax/Bak KO A1-BIM, caspase-Glo luminescence, 3 h (assay: caspase activation in Bax/Bak-deficient MEFs, dose response, counter-screen for A1 inhibitor project, cell-based, Bax-Bak knockout MEF, A1-2A-BIM, luminescence (AID 449754);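 also: counterscreen where caspase activation signals off-target toxicity not A1 inhibition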).
Outline: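 Material: A1-2A-BIM MEFs lacking Bax and Bak / Buffer or medium: RPMI-1640, 10% FBS / Compound: 100 nL pinned compound per well / Timing: 3 h compound at 37 °C, 1 h detection at RT / Technique: CaspaseGlo luminescence, reagent diluted 1:1 in 50 mM HEPES / Read-out basis: caspase activity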
With COC(=O)[C@@]1(C)CC[C@]2(C)CC[C@@]3(C)C(=CC(=O)C4[C@@]5(C)CC[C@H](O)C(C)(C)[C@@H]5CC[C@]43C)[C@H]2C1 (some centres undefined) the AC50 was > 35 µM (inactive).
O=[N+]([O-])/C=C/c1cn(Cc2ccc(Cl)cc2)c2ccccc12 showed an AC50 of 20.7 µM.
COc1ccc(Oc2cc(NC(=O)c3nn(C)cc3[N+](=O)[O-])cc([N+](=O)[O-])c2)cc1 was tested, and the AC50 was > 35 µM (inactive).
CC(=O)[C@]1(O)Cc2c(O)c3c(c(O)c2[C@@H](O[C@H]2C[C@H](N)[C@H](O)[C@H](C)O2)C1)C(=O)c1ccccc1C3=O was tested, and the AC50 was > 35 µM (inactive).
With COc1ccc2c(c1)CCc1c(C(=O)Nc3cc(C)n(Cc4ccc(Cl)cc4)n3)noc1-2 the AC50 was 7.59 µM.
Cc1[nH]nc2nc(SCC(=O)NCCC3=CCCCC3)n(-c3ccc(Br)cc3)c(=N)c12 was tested, and the AC50 was 18.6 µM.
With COc1cccc(C(=O)C(C#N)=C(SC)SC)c1 the AC50 was > 35 µM (inactive).
With COc1cc2c(-c3ccccc3)c(C)oc2cc1/C=N/NC(N)=S the AC50 was > 35 µM (inactive).
N#Cc1cccnc1N1CCN(C(=O)c2cccc3c2C(=O)c2ccc(-c4ccc(Cl)c(C(F)(F)F)c4)cc2S3(=O)=O)CC1 was tested, and the AC50 was > 35 µM (inactive).
CCc1nnc(NC(=O)CSc2nc(-c3ccccc3)cc(-c3ccc(F)cc3)c2C#N)s1 gave an AC50 of 35.8 µM.
For CCc1cc2c(=O)c(-c3cnn(-c4ccccc4)c3)c(C)oc2cc1OCC(=O)Nc1cccc(C)c1, the AC50 was > 35 µM (inactive).
For O=S1(=O)CCOC[C@H](CC2CCCCC2)N1Cc1cccc(Cl)c1, the AC50 was > 35 µM (inactive).
Cc1ccc(S(=O)(=O)N(C)Cc2ccc(C(=O)N/N=C/c3ccc(OC(F)F)cc3)cc2)cc1 was tested, and the AC50 was > 35 µM (inactive).
COc1ccc(NC(=O)C(=O)N/N=C\c2ccc(CNC(=O)C(=O)Nc3ccc(C)c(C)c3)o2)c(OC)c1 showed an AC50 of 32 µM.
With CCOC(=O)c1c(C)oc2c1c(CN1CCN(C(=O)OCC)CC1)c(O)c1ccccc12 the AC50 was 13 µM.
In the case of CC[C@H]1CN2CCc3cc(OC)c(OC)cc3[C@@H]2C[C@@H]1C[C@H]1NCCc2cc(OC)c(OC)cc21, the AC50 is reported as > 35 µM (inactive).
With O=C(NC[C@H]1CCCO1)c1cccc2c1C(=O)c1ccc(-c3ccc(F)cc3OCc3ccccc3)cc1S2(=O)=O the AC50 was > 35 µM (inactive).
For CC(C)c1cccc(-c2ccc3c(c2)S(=O)(=O)c2cccc(C(=O)NCc4ccccc4Cl)c2C3=O)c1, the AC50 was > 35 µM (inactive).
With COc1ccc(C(=O)/C=C/C(=O)N(CC(=O)NC2CCCCC2)Cc2cccs2)c(O)c1 the AC50 was > 35 µM (inactive).
COc1cc(NC(=O)c2ccc(Cl)cc2Cl)ccc1-c1cc2ccccc2oc1=O was tested, and the AC50 was > 35 µM (inactive).
For COc1ccc(C[C@H]2NC[C@H](O)[C@H]2OC(C)=O)cc1, the AC50 was > 35 µM (inactive).
For CSC[C@@H]1NC(=S)N(c2ccc(C)cc2)C1=O, the AC50 was > 35 µM (inactive).
COc1cc(/C=C(/C#N)c2nc3ccccc3[nH]2)ccc1OCC(=O)Nc1ccccc1C gave an AC50 of 7.39 µM.
COc1ccc(OC)c(NC(=O)c2cc(-c3cc(C)ccc3O)n[nH]2)c1 was tested, and the AC50 was > 35 µM (inactive).
In the case of O=C(c1ccc(COc2ccc3ccccc3c2)o1)N1N=C(C(F)F)CC1(O)C(F)F (centres undefined), the AC50 is reported as > 35 µM (inactive).
With COc1ccccc1C(=O)Nc1ccnn1C1CCN(Cc2cn(C)c3ccccc23)CC1 the AC50 was > 35 µM (inactive).
For COc1ccc(-c2ccc3c(c2)S(=O)(=O)c2cccc(C(=O)NCCOc4ccccc4)c2C3=O)cc1OC, the AC50 was > 35 µM (inactive).
In the case of CCc1ccccc1NC(=O)C(CC)Sc1nc2cc3c(cc2c(=O)n1Cc1ccco1)OCO3 (centres undefined), the AC50 is reported as > 35 µM (inactive).
With O=C1/C(=C\c2c(NCCOCCO)nc3ccccn3c2=O)SC(=S)N1Cc1ccco1 the AC50 was > 35 µM (inactive).
NC(=S)c1cn(C2OC(CO)C(O)C2O)c2ncnc(N)c12 (centres undefined) was tested, and the AC50 was > 35 µM (inactive).
In the case of Cc1ccc(NC(=O)CSc2nc3nc(C)c(Br)cc3[nH]2)cc1F, the AC50 is reported as > 35 µM (inactive).
With CC1=NNC(=O)/C1=C\c1cn(-c2ccccc2)nc1-c1ccccc1 the AC50 was 11 µM.
COc1ccc(-c2c(C#N)c(N)nc(Sc3ccc(Cl)cc3)c2C#N)cc1 was tested, and the AC50 was > 35 µM (inactive).
CC(C)(C)c1ccc2c(c1)OC(C(=O)N/N=C\c1ccc[nH]1)CO2 (centres undefined) was tested, and the AC50 was > 35 µM (inactive).
With Cc1cccc(C)c1NC(=O)C(Cl)C(=O)c1ccccc1 (centres undefined) the AC50 was > 35 µM (inactive).
Cc1cc(C(=O)CCl)c(C)n1CCc1ccc(Cl)cc1 was tested, and the AC50 was > 35 µM (inactive).
In the case of O=c1c(Cl)c(Cl)cnn1Cc1ccccc1Cl, the AC50 is reported as > 35 µM (inactive).
With CCc1ccc(Oc2coc3cc(OCC(=O)Nc4cc(C)ccc4C)ccc3c2=O)cc1 the AC50 was > 35 µM (inactive).
For CN(C)C/C=C(\c1ccc(Br)cc1)c1cccnc1, the AC50 was > 35 µM (inactive).
O=C(Nc1ccc(-c2nc3cc(NC(=O)c4cccs4)ccc3o2)cc1)c1cccs1 was tested, and the AC50 was > 35 µM (inactive).
For Cc1ccc(NC(=O)c2ccc(NCC3CCCO3)c([N+](=O)[O-])c2)cc1Cl (centres undefined), the AC50 was > 35 µM (inactive).
Compound Cc1ccc(C)c(NC(=S)NC(NC(=O)Cc2cccc3ccccc23)C(Cl)(Cl)Cl)c1 (centres undefined) has an AC50 of 24.1 µM.
Cc1cc(=O)[nH]c(SCC(=O)Nc2ccc(Br)cc2)c1C#N was tested, and the AC50 was > 35 µM (inactive).
In the case of O=C(NCc1ccccc1Br)c1cccc2c1C(=O)c1ccc(-c3ccc(OC(F)(F)F)cc3)cc1S2(=O)=O, the AC50 is reported as > 35 µM (inactive).
Cc1ccc(NC(=O)c2ccc(N/N=C/c3cccc(O)c3)c([N+](=O)[O-])c2)cc1 was tested, and the AC50 was 27.3 µM.
In the case of CCN(C(=O)CCN1C(=O)c2ccccc2S1(=O)=O)c1ccccc1, the AC50 is reported as > 35 µM (inactive).
In the case of CC1=CC(=O)C(C(C)C)=C/C1=N/OS(=O)(=O)c1ccccc1, the AC50 is reported as 7.41 µM.
For C=CC(=O)Nc1ccc(CN2C(=O)N(c3c(Cl)c(OC)cc(OC)c3Cl)Cc3cnc(NCCCCN(CC)CC)nc32)cc1, the AC50 was > 35 µM (inactive).
In the case of Cc1cccc(CS(=O)(=O)c2ncc(Cl)c(C(=O)Nc3nnc(C(C)C)s3)n2)c1, the AC50 is reported as > 35 µM (inactive).
With CCc1nn(-c2cc(Oc3cccc4ccccc34)nc(-c3ccccc3)n2)c(N)c1C#N the AC50 was > 35 µM (inactive).
In the case of c1ccc(-c2sc3ccccc3c2-c2ccc(OCCN3CCCC3)cc2)cc1, the AC50 is reported as 33 µM.
With CCOCCCNC(=O)c1ccc2c(c1)N=C(CC)c1cc(Br)ccc1S2 the AC50 was > 35 µM (inactive).
Work on O=C(COc1ccc(/C=N/NC(=O)c2cc3ccccc3o2)cc1Cl)Nc1ccccc1 yielded an AC50 of 9.03 µM.
Cc1ccc(S(=O)(=O)c2nnn3c2nc(Nc2cccc(C)c2)c2ccccc23)cc1 was tested, and the AC50 was > 35 µM (inactive).
For CC(C)(C)c1ccc(C(=O)Nc2ccc(O)c3c(=O)cc(-c4cccc(Cl)c4)oc23)cc1, the AC50 was > 35 µM (inactive).
In the case of COc1ccccc1-c1cn[nH]c1-c1ccc(OCc2ccccc2)cc1O, the AC50 is reported as > 35 µM (inactive).
CC1CCc2c(sc3nc(C(C)(C)C)nc(N4CCN(C(=O)CCl)CC4)c23)C1 (centres undefined) was tested, and the AC50 was 12.3 µM.
O=C(Nc1ccc2oc(-c3ccccc3)nc2c1)c1ccccc1F was tested, and the AC50 was > 35 µM (inactive).
CN(C)CCCN(C(=O)c1cc2cc([N+](=O)[O-])ccc2s1)c1nc2cc3c(cc2s1)OCCO3 was tested, and the AC50 was > 35 µM (inactive).
In the case of Cc1cccc(NC(=O)/C(C#N)=C/c2cn(CC(=O)NCc3ccco3)c3ccccc23)c1, the AC50 is reported as > 35 µM (inactive).
CCSc1nnc(NC(=O)c2nc(S(=O)(=O)Cc3ccc(F)cc3)ncc2Cl)s1 was tested, and the AC50 was > 35 µM (inactive).
CCCCN1C(=O)/C(=C2/Sc3ccccc3N2C)S/C1=N\c1ncn[nH]1 was tested, and the AC50 was > 35 µM (inactive).
In the case of Cc1c(C=O)c(C=O)c(C)n1Cc1ccccc1, the AC50 is reported as > 35 µM (inactive).
For COc1ccc(-c2oc(=O)c3cc(OC)c(OC)cc3c2/C=C/c2cccc([N+](=O)[O-])c2)cc1, the AC50 was > 35 µM (inactive).
